Experiment [1] relates to U-937. Briefly: Cytotoxicity against human U937 cells after 72 hrs by sulforhodamine B assay. Format: functional, cell-based. Conditions: U-937, 72 h. On the technique in general: Sulforhodamine B stains cellular protein and so reports cell mass.
A short description of experiment [2]: Binding affinity to zinc assessed as formation of zinc-compound complex by EGTA fluorescence titration assay.
Experiment [3] deals with T1, Caspase-3 (Homo sapiens) (UniProt P42574).
T1 sequence (whole entry): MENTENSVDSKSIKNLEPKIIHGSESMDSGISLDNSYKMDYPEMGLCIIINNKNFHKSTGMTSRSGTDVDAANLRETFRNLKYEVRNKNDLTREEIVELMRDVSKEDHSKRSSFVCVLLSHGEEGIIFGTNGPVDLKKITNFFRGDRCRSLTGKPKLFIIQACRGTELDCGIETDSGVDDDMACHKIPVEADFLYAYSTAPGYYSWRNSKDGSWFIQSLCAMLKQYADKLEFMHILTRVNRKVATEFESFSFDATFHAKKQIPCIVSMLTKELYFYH
Briefly: Inhibition of 6xHis-tagged recombinant caspase 3 expressed in Escherichia coli BL21 (DE3) at 10 uM after 30 mins in absence of zinc ion.

In experiment [4] the test system is U-937. As to the kind of experiment: Induction of apoptosis in human U937 cells assessed as early apoptotic cells at 50 uM after 12 hrs by FITC-conjugated annexin V and propidium iodide staining-based flow cytometry. Type of experiment: functional. The gist of the method: (§1)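 U-937 cells incubated with compound at 50 μM or vehicle for 12 hours, then co-stained with propidium iodide and FITC-labeled Annexin V; Annexin V-positive/PI-negative cells scored as early apoptotic.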
(In general: In flow cytometry, cells or beads pass a laser one at a time.)

Experiment [5] concerns U-937. As to the kind of experiment: Induction of apoptosis in human U937 cells assessed as viable cells at 50 uM after 12 hrs by FITC-conjugated annexin V and propidium iodide staining-based flow cytometry. Type of experiment: functional. As to conditions: U-937, 12 h, read-out: Activity. The method, boiled down: as §1
For experiment [6], the system named is U-937. As to the kind of experiment: Induction of apoptosis in human U937 cells assessed as non-viable necrotic cells at 50 uM after 12 hrs by FITC-conjugated annexin V and propidium iodide staining-based flow cytometry. Type of experiment: functional. The gist of the method: as §1
In experiment [7] the test system is U-937. As to the kind of experiment: Induction of apoptosis in human U937 cells assessed as late apoptotic cells at 50 uM after 12 hrs by FITC-conjugated annexin V and propidium iodide staining-based flow cytometry. Type of experiment: functional. The method, boiled down:
as §1

The target of experiment [8] is T1, Caspase-3 (Homo sapiens). As to the kind of experiment: Activation of 6xHis-tagged recombinant caspase 3 expressed in Escherichia coli BL21 (DE3) at 50 uM after 30 mins in presence of zinc ion.
Experiment [9] deals with T1, Caspase-3 (Homo sapiens). Briefly: Induction of procaspase 3 activation in human SK-MEL-5 cells assessed as caspase 3 cytoplasmic colocalization at 25 uM after 1 hr by immunofluorescent staining-based confocal microscopy in presence of 25 uM caspase 3/7 inhibitor FAM-DEVD-fmk. Type of experiment: cell-based. The method, boiled down: (§2)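 Live SK-MEL-5 cells treated with DMSO or compound (25 μM) together with FAM-DEVD-fmk (25 μM), a fluorescent irreversible active-site caspase-3/-7 label, for 1 hour; washed in phenol red-free medium, incubated 2 hours further, then imaged by multiphoton confocal microscopy.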

The target in experiment [10] is T1, Caspase-3 (Homo sapiens). As to the kind of experiment: Induction of procaspase 3 activation in human SK-MEL-5 cells assessed as caspase 3 cytoplasmic colocalization at 25 uM after 1 hr by immunofluorescent staining-based confocal microscopy. Type of experiment: cell-based. The method, boiled down: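 SK-MEL-5 cells given DMSO or 25 μM compound for 1 hour, washed with phenol red-free medium, incubated 2 more hours, fixed, stained with rabbit anti-caspase-3 antibody (recognizes procaspase-3 and caspase-3) plus anti-rabbit Alexa Fluor 647 secondary, mounted and imaged by multiphoton confocal microscopy.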

A further experiment concerns SK-MEL-5. As to the kind of experiment: Zinc chelating activity in human SK-MEL-5 cells assessed as appearance of punctate cytoplasmic staining pattern at 25 uM after 1 hr by immunofluorescent staining-based confocal microscopy. Format: functional, cell-based. The method, boiled down:
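Live SK-MEL-5 cells incubated 1 hour with 25 μM fluorescent derivative, washed with phenol red-free medium, incubated 2 further hours; DNA stained with SYBR green; imaged by multiphoton confocal microscopy for subcellular, punctate cytoplasmic fluorescence.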

Experiment [11] has as its target T1, Caspase-3 (Homo sapiens). As to the kind of experiment: Induction of procaspase 3 activation in human SK-MEL-5 cells at 25 uM after 1 hr by immunofluorescent staining-based confocal microscopy in presence of 25 uM caspase 3/7 inhibitor FAM-DEVD-fmk. Type of experiment: cell-based. The method, boiled down:
as §2

The source made the active and inactive calls. No cut-off for these calls is given here.

For `C=CCc1cccc(/C=N/NC(=O)CC2CCN(C(=O)OC(C)(C)C)CC2)c1O`, in the experiment on U-937 [1], half-maximal inhibition (IC50) was put at 6.5 µM. Besides, in experiment [2], the dissociation constant Kd (in general, a measure of binding affinity in units of concentration) worked out at 0.048 µM. For the same compound, the inhibition result on Caspase-3 (Homo sapiens) [3] is “Active”.

For the compound `COc1ccc(OC)c(CN2CCN(CC(=O)N/N=C/c3ccccc3O)CC2)c1`, in the experiment on U-937 [1], half-maximal inhibition (IC50) was put at 12 µM. In addition, the Kd in experiment [2] came to 0.065 µM.

Consider `O=C(CN1CCN(Cc2ccccc2)CC1)N/N=C/c1ccccc1Cl`, for which the IC50 (in general, the concentration at which inhibition is half-maximal) with U-937 [1] came out at 57 µM. The Kd in [2] is above 10 µM.

On to `C=CCc1cccc(/C=N/NC(=O)CN2CCC(Cc3ccccc3)CC2)c1O`, for which the results for the Activity in the experiment on U-937 [4], with U-937 [6] and in the experiment on U-937 [7] were 41%, 0% and 10%, respectively. Besides, the 50% inhibitory concentration (IC50) in the experiment with U-937 [1] is 2.7 µM. For the same compound, the viability at 50 µM in the experiment with U-937 [5] was found to be 49%. In addition, the equilibrium dissociation constant (Kd) in [2] is 0.049 µM.

In the experiment with U-937 [1], `O=C(CN1CCN(Cc2ccccc2)CC1)N/N=C/c1ccccc1` showed a half-inhibitory concentration (IC50) above 100 µM. Besides, in experiment [2], the dissociation constant (Kd) was above 10 µM.

In the experiment with U-937 [1], `O=C(CN1CCN(Cc2ccccc2)CC1)N/N=C/c1ccccc1C(=O)O` came in with an IC50 above 100 µM. The Kd in experiment [2] was above 10 µM.

`COC(=O)c1ccccc1/C=N/NC(=O)CN1CCN(Cc2ccccc2)CC1`: the IC50 in the experiment with U-937 [1] is above 100 µM. In experiment [2], the Kd was above 10 µM.

In the experiment on U-937 [1], `C=CCc1cccc(/C=N/NC(=O)CN2CCN(Cc3ccccc3)CC2)c1OC` returned an IC50 of 32 µM. For the same compound, the Kd in experiment [2] is above 10 µM.

`O=C(CN1CCN(Cc2ccccc2)CC1)NCCc1ccccc1O` displayed a half-maximal inhibitory concentration (IC50) with U-937 [1] above 100 µM. For the same compound, in experiment [2], the Kd is above 10 µM.

In the experiment on U-937 [1], `CSc1ccccc1/C=N/NC(=O)CN1CCN(Cc2ccccc2)CC1` showed an IC50 of 61 µM. Also, the Kd in experiment [2] was above 10 µM.

For `C=CCc1cccc(/C=N/NC(=O)CC2CCN(Cc3ccccc3)CC2)c1O`, in the experiment on U-937 [1], the IC50 stood at 2.8 µM. Besides, the dissociation constant Kd in experiment [2] is 0.044 µM. Moreover, on Caspase-3 (Homo sapiens) [3], the inhibition entry was “Active”.

On to `Nc1ccccc1/C=N/NC(=O)CN1CCN(Cc2ccccc2)CC1`, for which the half-inhibitory concentration (IC50) in the experiment on U-937 [1] was above 100 µM. The dissociation constant (Kd) in experiment [2] was above 10 µM.

Take `C=CCc1cccc(CNNC(=O)CN2CCN(Cc3ccccc3)CC2)c1O`: it took 59 µM to reach half-maximal inhibition with U-937 [1] (IC50). The Kd in experiment [2] was above 10 µM.

In the experiment with U-937 [1], `O=C(CN1CCN(Cc2ccccc2)CC1)NCc1ccccc1O` yielded an IC50 above 100 µM. The Kd in experiment [2] was above 10 µM.

In the experiment with U-937 [1], `C=CCc1cccc(/C=N/NC(=O)CN2CCN(Cc3ccncc3)CC2)c1O` returned an IC50 of 21 µM. For the same compound, in experiment [2], the Kd came to 0.08 µM.

In turn, `O=C(CN1CCN(Cc2ccccc2)CC1)N/N=C/c1ccccc1SSc1ccccc1/C=N/NC(=O)CN1CCN(Cc2ccccc2)CC1` yielded an IC50 in the experiment on U-937 [1] above 100 µM. Besides, the dissociation constant Kd in experiment [2] was above 10 µM.

Turning to `C=CCc1cccc(/C=N/NC(=O)CN2CCN(Cc3cccnc3)CC2)c1O`, the IC50 in the experiment with U-937 [1] was 14 µM. For the same compound, in experiment [2], the dissociation constant (Kd) worked out at 0.062 µM.

In the experiment with U-937 [1], `C=CCc1cccc(/C=N/NC(=O)CN2CCN(Cc3ccc(OC)cc3)CC2)c1O` displayed a concentration for half-maximal inhibition (IC50) of 2.7 µM. Besides, the Kd in experiment [2] stood at 0.047 µM.

`O=C(CN1CCN(Cc2ccccc2)CC1)N/N=C/c1ccccc1S`: the IC50 in the experiment with U-937 [1] was above 100 µM. Also, in [2], the Kd was above 10 µM.

`C=CCc1cccc(/C=N/NC(=O)CN2CCN(Cc3cccc([N+](=O)[O-])c3)CC2)c1O` came in with a half-maximal inhibitory concentration (IC50) in the experiment on U-937 [1] of 4.6 µM. Besides, the equilibrium dissociation constant (Kd) in [2] is 0.045 µM.

Regarding `C=CCc1cccc(/C=N/NC(=O)CN2CCN(Cc3cccc(Cn4cc(CNC(=O)Cc5c(C)c6cc(S(=O)(=O)O)c(N)cc6oc5=O)nn4)c3)CC2)c1O`, the Activity at Caspase-3 (Homo sapiens) [8] was determined as 20%. For the same compound, the result at Caspase-3 (Homo sapiens) [9], at Caspase-3 (Homo sapiens) [10] and with SK-MEL-5 was Active. Also, the half-maximal inhibitory concentration (IC50) with U-937 [1] was 14.8 µM. Besides, the Kd in experiment [2] was 0.061 µM.

`C=CCc1cccc(/C=N/N(C)C(=O)CN2CCN(Cc3ccccc3)CC2)c1O`: the IC50 in the experiment on U-937 [1] is 22 µM. Besides, the Kd in experiment [2] is above 10 µM.

`C=CCc1cccc(/C=N/NC(=O)CN2CCN(Cc3cc(OC)ccc3OC)CC2)c1O` returned an IC50 in the experiment with U-937 [1] of 1 µM. Moreover, the dissociation constant Kd in [2] was 0.039 µM.

In the case of `C=CCc1cccc(/C=N/NC(=O)CN2CCN(Cc3ccc(F)cc3)CC2)c1O`, the Activity in the experiment with U-937 [4] is on record as 30%; in the experiment with U-937 [6], 0%; with U-937 [7], 8%. For the same compound, in the experiment on U-937 [1], the half-inhibitory concentration (IC50) was determined as 2 µM. In addition, in the experiment on U-937 [5], the viability at 50 µM was 62%. Also, the equilibrium dissociation constant (Kd) in experiment [2] turned out to be 0.048 µM.

For `C=CCc1cccc(/C=N/NC(=O)CN2CCN(Cc3ccccc3)CC2)c1O` [PAC-1], the Activity is 31% in the experiment on U-937 [4], 0% with U-937 [6] and 11% with U-937 [7]. The same compound showed an IC50 with U-937 [1] of 4.8 µM. The result on Caspase-3 (Homo sapiens) [11] and on Caspase-3 (Homo sapiens) [10] was Active. The viability at 50 µM in the experiment on U-937 [5] was determined as 58%. Further, the Kd in experiment [2] was 0.052 µM.

`C=CCc1cc(/C=N/NC(=O)CN2CCN(Cc3ccccc3)CC2)c(O)c(CC=C)c1` came in with an IC50 in the experiment on U-937 [1] of 1.8 µM. Besides, the Kd in experiment [2] came to 0.043 µM.

(Values after ChEMBL document CHEMBL1155195 (J Med Chem, 2009).)
